In ChEMBL document CHEMBL5252546, “Salutaxel, a Conjugate of Docetaxel and a Muramyl Dipeptide (MDP) Analogue, Acts as Multifunctional Prodrug That Inhibits Tumor Growth and Metastasis” (J Med Chem, 2018):
Active and inactive are the calls of the source. The calls are words filed in the database; no cut-off is given here.

Key:
[1] = Tmax in Beagle dog at 2 mg/kg,iv measured upto 24 hrs; type: ADME, organism-based, Canis lupus familiaris; settings: in vivo
[2] = Drug excretion in rat urine at 4 mg/kg,iv measured upto 72 hrs; type: ADME, organism-based; settings: read-out: Drug excretion
[3] = Clearance in female rat at 2 mg/kg,iv measured upto 24 hrs; type: ADME, organism-based; settings: in vivo
Method in brief: (§1)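 Rats were given a single iv injection at 2, 4 or 8 mg/kg. Plasma parent drug and released docetaxel were followed over time. Cmax, Tmax, AUC, MRT, t1/2, CL and Vss were reported for males, females and all animals combined.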

[4] = Prodrug conversion in mouse plasma implanted with mouse 4T1 cells assessed as AUC (0-t) of docetaxel at 4 mg/kg,iv measured upto 72 hrs; type: ADME, organism-based; parameters: time < 72 hrs, dose 4 mg/kg, route iv; settings: in vivo
[5] = Half life in Beagle dog at 2 mg/kg,iv measured upto 24 hrs; type: ADME, organism-based, Canis lupus familiaris; settings: in vivo
[6] = Clearance in rat at 2 mg/kg,iv measured upto 24 hrs; type: ADME, organism-based; settings: in vivo; method in brief: as §1
4T1 [7] = assay: Antitumor activity against mouse 4T1 cells implanted in BALB/c mouse assessed as decrease in serum S100A9 level at 20 mg/kg,iv administrated once per week for 4 weeks by ELISA; type: functional, organism-based
Method in brief: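 4T1 fat-pad model in BALB/c mice, iv 5–20 mg/kg once weekly for 4 weeks, with vehicle and naive groups; serum MMP9, TIMP-1, IL-6 and S100A9 measured by mouse ELISA kits.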

[8] = Cmax in male Beagle dog at 2 mg/kg,iv measured upto 24 hrs; type: ADME, organism-based, Canis lupus familiaris; parameters: dose 2 mg/kg, time < 24 hrs, route iv; settings: in vivo
Method in brief: (§2)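 Beagle dogs were given a single iv infusion at 1, 2 or 4 mg/kg. Plasma parent drug and released docetaxel were followed over time. Cmax, Tmax, AUC, MRT, t1/2, CL and Vss were reported by sex and for all dogs combined.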

[9] = Toxicity in Beagle dog assessed as effect on gastrointestinal tract at 3 to 18 mg/kg,iv measured upto 24 hrs; type: organism-based, Canis lupus familiaris; settings: in vivo, dose 3-18 mg/kg
[10] = MRT (0 to infinity) in Beagle dog at 1 mg/kg,iv measured upto 24 hrs; type: ADME, organism-based, Canis lupus familiaris; settings: in vivo
[11] = Toxicity in BALB/c mouse injected with mouse 4T1 cells assessed as decrease in body weight at 20 mg/kg,iv administrated once per week for 4 weeks; type: organism-based; parameters: scale not given: the % may be the effect or the level left; settings: in vivo, 672 h
NCI-H460 = assay: Antiproliferative activity against human NCI-H460 cells assessed inhibition of cell growth incubated for 72 hrs by SRB assay; type: functional, cell-based; settings: NCI-H460, 72 h
4T1 [12] = assay: Antitumor activity against mouse 4T1 cells implanted in BALB/c mouse assessed as decrease in spleen MDSC cells at 20 mg/kg,iv measured after 28 days (reference value: 38%); type: functional; parameters: scale not given: the % may be the effect or the level left; settings: time 28 day
[13] = Drug metabolism in mouse hepatocytes assessed as docetaxel metabolite formation at 20 uM incubated for 180 mins; type: ADME, cell-based, Hepatocyte; settings: 3 h
4T1 [14] = assay: Antitumor activity against mouse 4T1 cells implanted in BALB/c mouse assessed as decrease in MMP8 mRNA expression in lung at 20 mg/kg,iv administrated qd for 2 days by qRT-PCR analysis; type: functional, organism-based; settings: time 2.0 day
Method in brief: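 Day 19 after 4T1 implantation, mice randomised into five groups; iv vehicle or 20 mg/kg plus ip C12-iE-DAP (50 μg/mouse) and MDP (100 μg/mouse) once daily for 2 days; killed after 48 h; lung mRNA for MMP8, MMP9, PROK2, S100A8, S100A9 and IL-1β by qPCR; mean ± SEM.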

[15] = Half life in mouse tumor implanted with mouse 4T1 cells at 10 mg/kg,iv measured upto 72 hrs; type: ADME, organism-based, Neoplasm
[16] = MRT in mouse plasma implanted with mouse 4T1 cells at 10 mg/kg,iv measured upto 72 hrs; type: ADME, organism-based
[17] = Stability in human plasma assessed as compound remaining at 40 uM incubated for 6 hrs; type: ADME, cell-free
4T1 [18] = assay: Synergistic antitumor activity against mouse 4T1 cells xenografted with BALB/c mouse assessed as decrease in tumor volume at 10 mg/kg,iv administrated in combination with doxorubicin once per week for 4 weeks; type: functional, organism-based
[19] = AUC (0-infinity) in female Beagle dog at 2 mg/kg,iv measured upto 24 hrs; type: ADME, organism-based, Canis lupus familiaris; parameters: time < 24 hrs, dose 2 mg/kg, route iv; settings: in vivo
Method in brief: (§3)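 Single iv dose: rats 2, 4 or 8 mg/kg by intravenous injection; Beagle dogs 1, 2 or 4 mg/kg by intravenous infusion. Plasma concentration–time data were analysed by sex and pooled. Reported parameters: Cmax, Tmax, AUC0−t, AUC0−∞, MRT0−∞, t1/2, CL, Vss, given as mean ± SD.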

[20] = AUC (0-infinity) in rat at 8 mg/kg,iv measured upto 24 hrs; type: ADME, organism-based; parameters: time < 24 hrs, dose 8 mg/kg, route iv; settings: in vivo; method in brief: as §3
[21] = Clearance in Beagle dog at 1 mg/kg,iv measured upto 24 hrs; type: ADME, organism-based, Canis lupus familiaris; settings: in vivo; method in brief: as §2
[22] = Cmax in mouse tumor implanted with mouse 4T1 cells at 10 mg/kg,iv measured upto 72 hrs; type: ADME, organism-based, Neoplasm; parameters: time < 72 hrs, dose 10 mg/kg, route iv
Method in brief: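 BALB/c mice carried 4T1 cells implanted in the mammary fat pad and received a single iv dose of 10 mg/kg. Parent drug and released docetaxel were assayed in plasma and tumor tissue up to 72 h. Parameters came from noncompartmental analysis, n = 6, mean ± SD.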

[23] = Tmax in rat at 2 mg/kg,iv measured upto 24 hrs; type: ADME, organism-based; settings: in vivo
[24] = Drug metabolism in rat plasma assessed as metabolite MDA-205 formation at 4 mg/kg,iv measured after 24 hrs; type: ADME, organism-based; settings: in vivo
[25] = Clearance in male Beagle dog at 4 mg/kg,iv measured upto 24 hrs; type: ADME, organism-based, Canis lupus familiaris; settings: in vivo; method in brief: as §2
4T1 [26] = assay: Antitumor activity against mouse 4T1 cells implanted in BALB/c mouse assessed as decrease in serum TIMP-1 level at 5.7 mg/kg,iv administrated once per week for 4 weeks by ELISA; type: functional, organism-based
[27] = Toxicity in BALB/c mouse xenografted with human HCT-116 cells assessed as body weight loss at 5.7 mg/kg,iv administrated once per week for 3 weeks; type: organism-based; settings: in vivo, 504 h
Method in brief: (§4)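 Nude BALB/c nu/nu mice received subcutaneous human tumour cells into the right flank. Dosing started at mean tumour volume of 100–120 mm3, iv once weekly for 3 weeks; the taxane arm was an equimolar control. Body weight and overt side effects were monitored. Mean ± SEM, n = 8.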

[28] = Toxicity in BALB/c mouse injected with mouse 4T1 cells assessed as body weight loss at 5.7 mg/kg,iv in presence of compound 5b administrated once per week for 4 weeks; type: organism-based; settings: in vivo, 672 h
4T1 [29] = assay: Antitumor activity against mouse 4T1 cells implanted in BALB/c mouse assessed as decrease in tumor MMP2 expression level at 5.7 mg/kg,iv administrated once per week for 4 weeks in presence of MDA-205 by western blot assay; type: functional, organism-based
Method in brief: (§5)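 4T1 cells injected into mammary fat pads of BALB/c mice. Saline vehicle or test article given iv once weekly for 4 weeks. Spleen, lung and tumor lysates immunoblotted for MMP2/MMP9 with β-actin as loading control. Bands averaged over five mice per group, representative of two independent experiments.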

4T1 [30] = assay: Antitumor activity against mouse 4T1 cells implanted in BALB/c mouse assessed as decrease in lung MMP2 expression level at 5.7 mg/kg,iv administrated once per week for 4 weeks in presence of compound 5b by western blot assay; type: functional, organism-based; method in brief: as §5
[31] = Toxicity in BALB/c mouse xenografted with human MDA-MB-231 cells assessed as body weight loss at 5.7 mg/kg,iv administrated once per week for 3 weeks; type: organism-based; settings: in vivo, 504 h; method in brief: as §4

CC(=O)O[C@@]12CO[C@@H]1C[C@H](O)[C@@]1(C)C(=O)[C@H](O)C3=C(C)[C@@H](OC(=O)[C@H](OC(=O)CCC(=O)NCCCC[C@H](NC(=O)CC[C@@H](NC(=O)[C@H](C)NC(=O)/C=C/c4ccc(F)cc4Cl)C(N)=O)C(=O)O)[C@@H](NC(=O)OC(C)(C)C)c4ccccc4)C[C@@](O)([C@@H](OC(=O)c4ccccc4)[C@H]21)C3(C)C
Tmax [1]: 30 min | dose excreted at 72 h [2]: 9.38% | clearance [3]: 7.73 mL/min/kg | AUCt [4]: 8.43 µM·h | half-life [5]: 30.5 min | clearance [6]: 6.66 mL/min/kg | Activity (4T1 [7]): Active | Cmax [8]: 10800 ng/mL | Activity [9]: Toxic | MRT inf [10]: 15.2 min | Activity [11]: 8% | IC50 (NCI-H460): 16.3 nM | Activity (4T1 [12]): 10.1% | Drug metabolism [13]: Metabolite_Detected | Activity (4T1 [14]): Active | half-life [15]: 93.6 min | MRT [16]: 27 min | Stability [17]: Stable | Activity (4T1 [18]): Active | AUC(0-inf) [19]: 7020 ng·h/mL | AUC(0-inf) [20]: 46100 ng·h/mL | clearance [21]: 11.5 mL/min/kg | Cmax [22]: 140 nM | Tmax [23]: 4.98 min | Drug metabolism [24]: Metabolite_Detected | clearance [25]: 4.56 mL/min/kg

CC(=O)O[C@@]12CO[C@@H]1C[C@H](O)[C@@]1(C)C(=O)[C@H](O)C3=C(C)[C@@H](OC(=O)[C@H](O)[C@@H](NC(=O)OC(C)(C)C)c4ccccc4)C[C@@](O)([C@@H](OC(=O)c4ccccc4)[C@H]21)C3(C)C [DOCETAXEL ANHYDROUS]
Activity (4T1 [26]): Active | Activity [27]: Non-Toxic | Activity [28]: Non-Toxic | Activity (4T1 [29]): inactive | Activity (4T1 [30]): inactive | Activity [31]: Non-Toxic
